Test results as given in ChEMBL document CHEMBL1123986, “Oral absorption of cephalosporin antibiotics. 2. Expanded structure-activity relationships of 7-(arylacetamido)-3-substituted cephalosporins” (1988).
Values after ≈ are worked out from the molar mass of the structure shown.

Legend:
Mus musculus [1] = experiment: (§1) Effective dose administered subcutaneously (sc) to 19-21-g random sex ICR mice at 1 hr and 5 hr intervals after intraperitoneal administration of Streptococcus pyogenes; format: functional
Method in brief: (§2)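 Mouse protection: random-sex ICR mice, 19–21 g, challenged intraperitoneally from a frozen organism pool giving 50–500 LD50 per challenge dose. Drug given sc or po at 1 and 5 h post-infection. Five 2-fold dilution levels per compound, eight mice per dilution.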

Streptococcus pneumoniae [2] = experiment: Efficacy against mouse infections caused by S. Pneumoniae measured as Minimum inhibitory concentration
[3] = Ratio of ED50 value evaluated in Streptococcus pyogenes by po to sc administration; format: functional
Method in brief: (§3)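 Oral/subcutaneous effective-dose ratio. Both routes were dosed in random-sex ICR mice of 19–21 g at 1 and 5 h after an intraperitoneal challenge of 50–500 LD50 from a frozen organism pool. Each route used five 2-fold dilution levels with eight mice per level, and the po value was divided by the sc value.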

Streptococcus pneumoniae [4] = experiment: Minimum inhibitory concentration against Streptococcus pneumoniae; format: functional
Method in brief: (§4)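 Agar dilution MIC in μg/mL. […] Organisms not run are marked not tested.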

Haemophilus influenzae [5] = experiment: (§5) Minimum inhibitory concentration against Haemophilus influenzae; format: functional; method in brief: as §4
Mus musculus [6] = experiment: (§6) Effective dose administered subcutaneously (sc) to 19-21-g random sex ICR mice at 1 hr and 5 hr intervals after intraperitoneal administration of Streptococcus pneumoniae; format: functional; method in brief: as §2
Streptococcus pyogenes [7] = experiment: Minimum inhibitory concentration against Streptococcus pyogenes; format: functional; method in brief: as §4
Haemophilus influenzae [8] = experiment: as §5; format: functional; method in brief: as §4; remark: listed apart in the source
[9] = Ratio of ED50 value evaluated in Staphylococcus aureus by po to sc administration; format: functional; method in brief: as §3
Mus musculus [10] = experiment: (§7) Effective dose administered orally (po) to 19-21-g random sex ICR mice at 1 hr and 5 hr intervals after intraperitoneal administration of Streptococcus pneumoniae; format: functional; method in brief: as §2
Streptococcus pyogenes [11] = experiment: Efficacy against mouse infections caused by Streptococcus pyogenes measured as Minimum inhibitory concentration
Mus musculus [12] = experiment: (§8) Effective dose administered orally (po) to 19-21-g random sex ICR mice at 1 hr and 5 hr intervals after intraperitoneal Streptococcus pyogenes; format: functional; method in brief: as §2
Mus musculus [13] = experiment: (§9) Effective dose administered subcutaneously (sc) to 19-21-g random sex ICR mice at 1 hr and 5 hr intervals after intraperitoneal administration of Staphylococcus aureus; format: functional; method in brief: as §2
Escherichia coli = experiment: Minimum inhibitory concentration against Escherichia coli; format: functional; method in brief: as §4
Staphylococcus aureus [14] = experiment: Efficacy against mouse infections caused by Staphylococcus aureus measured as Minimum inhibitory concentration
Klebsiella aerogenes = experiment: Minimum inhibitory concentration against Enterobacter aerogenes; format: functional; method in brief: as §4
Salmonella typhi [15] = experiment: Minimum inhibitory concentration against Salmonella typhi; format: functional, Salmonella enterica subsp. enterica serovar Typhi; settings: Salmonella enterica
Staphylococcus aureus [16] = experiment: Minimum inhibitory concentration against Staphylococcus aureus; format: functional; method in brief: as §4
Klebsiella pneumoniae [17] = experiment: Minimum inhibitory concentration against Klebsiella pneumoniae; format: functional; method in brief: as §4
Mus musculus [18] = experiment: (§10) Effective dose administered orally (po) to 19-21-g random sex ICR mice at 1 hr and 5 hr intervals after intraperitoneal Staphylococcus aureus; format: functional; method in brief: as §2
Haemophilus influenzae [19] = experiment: Minimum inhibitory concentration by agar dilution method against (beta lactamase(+); format: functional; method in brief: as §4
Haemophilus influenzae [20] = experiment: Minimum inhibitory concentration by agar dilution method against Haemophilus influenzae (beta lactamase(-); format: functional; method in brief: as §4
Mus musculus [21] = experiment: Effective dose administered orally (po) to 19-21-g random sex ICR mice at 1 hr and 5 hr intervals after intraperitoneal Streptococcus pneumoniae; format: functional; method in brief: as §2
[22] = Ratio of ED50 value evaluated in Streptococcus pneumoniae by po to sc administration; format: functional; method in brief: as §3
Salmonella typhi [23] = experiment: Minimum inhibitory concentration by agar dilution method against Salmonella typhi; format: functional, Salmonella enterica subsp. enterica serovar Typhi; settings: Salmonella enterica
Streptococcus pyogenes [24] = experiment: as §1; format: functional; method in brief: as §2
Streptococcus pneumoniae [25] = experiment: as §6; format: functional; method in brief: as §2
Staphylococcus aureus [26] = experiment: Efficacy against mouse infections caused by Staphylococcus aureus measured as Minimum inhibitory concentration; format: functional
Streptococcus pneumoniae [27] = experiment: as §7; format: functional; method in brief: as §2
Streptococcus pyogenes [28] = experiment: as §8; format: functional; method in brief: as §2
Staphylococcus aureus [29] = experiment: as §9; format: functional; method in brief: as §2
Klebsiella pneumoniae [30] = experiment: Minimum inhibitory concentration by agar dilution method against Klebsiella pneumoniae; format: functional; method in brief: as §4
Haemophilus influenzae [31] = experiment: Minimum inhibitory concentration by agar dilution method against Haemophilus influenzae (beta lactamase(-)); format: functional; method in brief: as §4
Streptococcus pyogenes [32] = experiment: Efficacy against mouse infections caused by Streptococcus pyogenes measured as Minimum inhibitory concentration; format: functional
Staphylococcus aureus [33] = experiment: as §10; format: functional; method in brief: as §2
Streptococcus pneumoniae [34] = experiment: Efficacy against mouse infections caused by S. Pneumoniae measured as Minimum inhibitory concentration; format: functional

Structure (SMILES)	ED50 (Mus musculus [1])	MIC (Streptococcus pneumoniae [2]) [µg/mL]	Ratio [3]	MIC (Streptococcus pneumoniae [4]) [µg/mL]	MIC (Haemophilus influenzae [5]) [µg/mL]	ED50 (Mus musculus [6])	MIC (Streptococcus pyogenes [7]) [µg/mL]	MIC (Haemophilus influenzae [8]) [µg/mL]	Ratio [9]	ED50 (Mus musculus [10])	MIC (Streptococcus pyogenes [11]) [µg/mL]	ED50 (Mus musculus [12])	ED50 (Mus musculus [13])	MIC (Escherichia coli) [µg/mL]	MIC (Staphylococcus aureus [14]) [µg/mL]	MIC (Klebsiella aerogenes) [µg/mL]	MIC (Salmonella typhi [15]) [µg/mL]	MIC (Staphylococcus aureus [16]) [µg/mL]	MIC (Klebsiella pneumoniae [17]) [µg/mL]	ED50 (Mus musculus [18])	also measured
C=CC1=C(C(=O)O)N2C(=O)[C@@H](NC(=O)Cc3csc4ccccc34)[C@H]2SC1	3.54 2mg kg-1	0.03 (≈ 0.0749 µM)	4.2	0.06 (≈ 0.15 µM)	4 (≈ 9.99 µM)	8.4 2mg kg-1	0.015 (≈ 0.0375 µM)	4 (≈ 9.99 µM)	4.1	>16 2mg kg-1	0.03 (≈ 0.0749 µM)	14.7 2mg kg-1	0.76 2mg kg-1	> 128	0.125 (≈ 0.312 µM)	> 128	> 128	0.125 (≈ 0.312 µM)	> 128	3.12 2mg kg-1	–
O=C(Cc1csc2ccccc12)N[C@@H]1C(=O)N2C(C(=O)O)=CCS[C@H]12	8.2 2mg kg-1	0.25 (≈ 0.668 µM)	–	0.25 (≈ 0.668 µM)	4 (≈ 10.7 µM)	>10 2mg kg-1	0.06 (≈ 0.16 µM)	0.5 (≈ 1.34 µM)	3.6	>10 2mg kg-1	0.06 (≈ 0.16 µM)	>10 2mg kg-1	0.8 2mg kg-1	64 (≈ 171 µM)	0.25 (≈ 0.668 µM)	> 128	> 128	0.25 (≈ 0.668 µM)	> 128	2.9 2mg kg-1	–
Nc1nc(CC(=O)N[C@@H]2C(=O)N3C(C(=O)O)=C(Cl)CS[C@H]23)c(-c2ccccc2)s1	–	–	–	0.03 (≈ 0.0665 µM)	–	–	0.03 (≈ 0.0665 µM)	–	–	–	–	–	–	> 128	–	> 128	> 128	0.03 (≈ 0.0665 µM)	> 128	–	MIC (Haemophilus influenzae [19]): 16 µg/mL (≈ 35.5 µM); MIC (Haemophilus influenzae [20]): 16 µg/mL (≈ 35.5 µM)
CC1(C)S[C@@H]2[C@H](NC(=O)COc3ccccc3)C(=O)N2[C@H]1C(=O)O [PENICILLIN V]	–	–	3.9	–	–	–	–	–	11	–	–	–	–	–	–	–	–	–	–	0.46 mg/kg	ED50 (Mus musculus [21]): 2.3 mg/kg; Ratio [22]: 1.1
O=C(Cc1csc2ccccc12)N[C@@H]1C(=O)N2C(C(=O)O)=C(Cl)CS[C@H]12	–	–	1.4	–	–	–	–	–	2.4	–	–	–	–	–	–	–	128 (≈ 313 µM)	–	–	–	Ratio [22]: 2.4
Nc1nc2cc(CC(=O)N[C@@H]3C(=O)N4C(C(=O)O)=C(Cl)CS[C@H]34)ccc2s1	0.9 mg/kg	0.06 (≈ 0.141 µM)	11	0.06 (≈ 0.141 µM)	0.5 (≈ 1.18 µM)	2.3 mg/kg	0.06 (≈ 0.141 µM)	0.5 (≈ 1.18 µM)	–	> 10 mg/kg	0.03 (≈ 0.0706 µM)	10 mg/kg	3.54 mg/kg	64 (≈ 151 µM)	0.25 (≈ 0.588 µM)	> 128	64 (≈ 151 µM)	0.25 (≈ 0.588 µM)	64 (≈ 151 µM)	> 10 mg/kg	–
Nc1nc(CC(=O)N[C@@H]2C(=O)N3C(C(=O)O)=C(Cl)CS[C@H]23)cs1	–	0.5 (≈ 1.33 µM)	0.7	0.25 (≈ 0.667 µM)	–	–	–	–	4.5	–	–	–	–	–	–	–	0.25 (≈ 0.667 µM)	–	–	–	Ratio [22]: 1.4
O=C(CSc1cc(Cl)ccc1Cl)N[C@@H]1C(=O)N2C(C(=O)O)=C(Cl)CS[C@H]12	2.8 mg/kg	0.015 (≈ 0.0331 µM)	2.6	< 0.008	1 (≈ 2.2 µM)	6.3 mg/kg	< 0.008	1 (≈ 2.2 µM)	5.9	> 25 mg/kg	0.125 (≈ 0.275 µM)	7.2 mg/kg	1.3 mg/kg	32 (≈ 70.5 µM)	0.03 (≈ 0.0661 µM)	> 128	–	0.03 (≈ 0.0661 µM)	32 (≈ 70.5 µM)	7.7 mg/kg	MIC (Salmonella typhi [23]): 64 µg/mL (≈ 141 µM)
COC1=C(C(=O)O)N2C(=O)[C@@H](NC(=O)Cc3csc4ccccc34)[C@H]2SC1	–	–	–	0.5 (≈ 1.24 µM)	–	–	0.25 (≈ 0.618 µM)	0.5 (≈ 1.24 µM)	2	–	–	–	–	> 128	–	> 128	> 128	0.25 (≈ 0.618 µM)	–	–	ED50 (Streptococcus pyogenes [24]): > 10 mg/kg; ED50 (Streptococcus pneumoniae [25]): > 10 mg/kg; MIC (Staphylococcus aureus [26]): 0.5 µg/mL (≈ 1.24 µM); ED50 (Streptococcus pneumoniae [27]): > 10 mg/kg; ED50 (Streptococcus pyogenes [28]): > 10 mg/kg; ED50 (Staphylococcus aureus [29]): 1.4 mg/kg; MIC (Klebsiella pneumoniae [30]): > 128 µg/mL; MIC (Haemophilus influenzae [31]): 8 µg/mL (≈ 19.8 µM); MIC (Streptococcus pyogenes [32]): 0.25 µg/mL (≈ 0.618 µM); ED50 (Staphylococcus aureus [33]): 2.8 mg/kg; MIC (Streptococcus pneumoniae [34]): 0.5 µg/mL (≈ 1.24 µM)
